In ChEMBL document CHEMBL1150195, “The 1990 United States-Japan seminar on bioorganic marine chemistry, meeting report” (J Nat Prod, 1991) one finds T/C, Activity and IC50 data, which are given here for 21 compounds.

Test [1] deals with P388. The test is described as follows: In vivo antitumor activity against mouse P388 cells at 0.125 mg/kg relative to control. It counts as functional.
Test [2] has as its system Candida albicans. The test is described as follows: Antifungal activity against Candida albicans in presence of 50 ppm ergosterol. Format: functional. A digest of the protocol:
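Candida albicans screened first by conventional agar disk diffusion. Samples active against C. albicans but not Escherichia coli were retested on agar-tryptic broth plates supplemented with ergosterol at 0–100 ppm. The assay picks out antifungal activity that depends on binding to membrane ergosterol.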

The nature of test [3]: Inhibition of protein phosphatase 2A.
The test system of test [4] is L1210. The test is described as follows: Cytotoxicity against mouse L1210 cells at 0.1 ug/ml. Format: functional.
For test [5], the system named is B16. The test is described as follows: Cytotoxicity against mouse B16 cells. Format: functional, cell-based.
The test system of test [6] is HCT-116. The test is described as follows: Cytotoxicity against human HCT116 cells. Format: functional, cell-based.
Test [7] relates to KB. The test is described as follows: Cytotoxicity against human KB cells. It counts as functional, cell-based.
Test [8] deals with Melanoma cell. The test is described as follows: In vivo antitumor activity against human melanoma cells xenografted in mouse at 160 ug/kg//injection relative to control. It counts as functional. For orientation: A xenograft is tissue or cells of one species grown in another, often human tumour cells in immunodeficient mice.
The subject of test [9] is Leukemia cell. The test is described as follows: In vivo antitumor activity against human leukemia cells xenografted in mouse at 160 ug/kg/injection relative to control. It counts as functional.

The structures appear in SMILES notation. Values after ≈ are worked out from the molar mass of the structure shown. Some results are limits rather than exact numbers.

The T/C is the result in the treated group divided by that in the control group, in per cent. The IC50 is the concentration that inhibits the measured activity by half. High values mean weaker potency in that assay, low ones greater potency in that assay.

`C/C=C\[C@H](C)[C@H]1O[C@@]1(C)[C@@H](O)[C@H]1COC(=O)[C@H](O)[C@@H](OC)[C@H](C)C(=O)[C@H](C)[C@@H](O)/C(C)=C/[C@H](C)C(=O)CC[C@@H](C)C1=O` displayed a T/C in [1] of 190%.
Regarding `C[C@@H]1[C@H](O)[C@@H](C)/C=C/C=C/C=C/C=C/C=C/C=C/C=C/[C@H](O[C@@H]2O[C@H](C)[C@@H](O)[C@H](N)[C@@H]2O)C[C@@H]2O[C@](O)(C[C@@H](O)C[C@@H](O)[C@H](O)CC[C@@H](O)C[C@@H](O)CC(=O)O[C@H]1C)C[C@H](O)[C@H]2C(=O)O` [AMPHOTERICIN B], in test [2], the Activity is on record as 50%.
As for `COC[C@@H]([C@H](O)[C@H](O)C(=O)NCC[C@H](C)c1nc(/C=C/C[C@@H]2O[C@]3(C[C@@H](O)[C@@H]2C)O[C@H]([C@H](C[C@H](O)[C@H](C)[C@H](O)[C@H](C)/C=C(C)/C(C)=C/C=C/C(C)=C\C#N)OC)[C@H](OP(=O)(O)O)C3(C)C)co1)N(C)C` [CALYCULIN A], the IC50 in test [3] is 0.9 nM.
On to `COC[C@@H]([C@H](O)[C@H](O)C(=O)NCC[C@H](C)c1nc(/C=C/C[C@@H]2O[C@]3(C[C@@H](O)[C@@H]2C)O[C@H]([C@H](C[C@H](O)[C@H](C)[C@H](O)[C@H](C)/C=C(C)/C(C)=C/C=C/C(C)=C/C#N)OC)[C@H](OP(=O)(O)O)C3(C)C)co1)N(C)C` [CALYCULIN B], for which the IC50 in test [3] amounted to 0.9 nM.
Still for that read-out and setting: with `COC[C@@H]([C@H](O)[C@H](O)C(=O)N[C@H](C)C[C@H](C)c1nc(/C=C/C[C@@H]2O[C@]3(C[C@@H](O)[C@@H]2C)O[C@H]([C@H](C[C@H](O)[C@H](C)[C@H](O)[C@H](C)/C=C(C)/C(C)=C/C=C/C(C)=C/C#N)OC)[C@H](OP(=O)(O)O)C3(C)C)co1)N(C)C` [CALYCULIN D] the figure was 0.9 nM; with `COC[C@@H]([C@H](O)[C@H](O)C(=O)NCC[C@H](C)c1nc(/C=C/C[C@@H]2O[C@]3(C[C@@H](O)[C@@H]2C)O[C@H]([C@H](C[C@H](O)[C@H](C)[C@H](O)[C@H](C)/C=C(C)/C(C)=C\C=C\C(C)=C/C#N)OC)[C@H](OP(=O)(O)O)C3(C)C)co1)N(C)C` [CALYCULIN E], 0.9 nM.
Regarding `COC[C@@H]([C@H](O)[C@H](O)C(=O)NCC[C@H](C)c1nc(/C=C/C[C@@H]2O[C@]3(C[C@@H](O)[C@@H]2C)O[C@H]([C@H](C[C@H](O)[C@H](C)[C@H](O)[C@H](C)/C=C(C)/C(C)=C\C=C\C(C)=C\C#N)OC)[C@H](OP(=O)(O)O)C3(C)C)co1)N(C)C` [CALYCULIN F], in test [3], half-maximal inhibition (IC50) required 0.9 nM.
`COC[C@@H]([C@H](O)[C@H](O)C(=O)N[C@H](C)C[C@H](C)c1nc(/C=C/C[C@@H]2O[C@]3(C[C@@H](O)[C@@H]2C)O[C@H]([C@H](C[C@H](O)[C@H](C)[C@H](O)[C@H](C)/C=C(C)/C(C)=C\C=C\C(C)=C/C#N)OC)[C@H](OP(=O)(O)O)C3(C)C)co1)N(C)C` [CALYCULIN G] registered an IC50 in test [3] of 0.9 nM.
The compound `COC[C@@H]([C@H](O)[C@H](O)C(=O)N[C@H](C)C[C@H](C)c1nc(/C=C/C[C@@H]2O[C@]3(C[C@@H](O)[C@@H]2C)O[C@H]([C@H](C[C@H](O)[C@H](C)[C@H](O)[C@H](C)/C=C(C)/C(C)=C\C=C\C(C)=C\C#N)OC)[C@H](OP(=O)(O)O)C3(C)C)co1)N(C)C` [CALYCULIN H] registered an IC50 in test [3] of 0.9 nM.
`COC[C@@H]([C@H](O)[C@H](O)C(=O)N[C@H](C)C[C@H](C)c1nc(/C=C/C[C@@H]2O[C@]3(C[C@@H](O)[C@@H]2C)O[C@H]([C@H](C[C@H](O)[C@H](C)[C@H](O)[C@H](C)/C=C(C)/C(C)=C/C=C/C(C)=C\C#N)OC)[C@H](OP(=O)(O)O)C3(C)C)co1)N(C)C` [CALYCULIN] showed an IC50 in test [3] of 0.9 nM. In other words, the sub-nanomolar range.
As for `CC[C@H]1CCCC[C@@]2(C[C@@H]3CC[C@@H]4[C@H](C(=O)OCCCCCCCCCCCCCCCC(=O)N(CCCN)C[C@@H](O)CCN)[C@]5(CCC[C@@H](C)O5)N=C(N2)N34)O1` [CRAMBESCIDIN 800], the Activity in test [4] came out at 98%.
The same measure, in the same setting: then `CC[C@H]1CCCC[C@@]2(C[C@@H]3CC[C@]4(O)[C@H](C(=O)OCCCCCCCCCCCCCCCC(=O)N(CCCN)C[C@@H](O)CCN)[C@]5(CCC[C@@H](C)O5)N=C(N2)N34)O1` [CRAMBESCIDIN 816], with 98%.
Same read-out and setting: with `CC[C@@H]1CCCC[C@]2(C[C@H]3CCC4(O)C(C(=O)OCCCCCCCCCCCCCCCCC(=O)N(CCCN)CC(O)CCN)[C@@]5(CCC[C@H](C)O5)N=C(N2)N34)O1` (stereo partly drawn) [CRAMBESCIDIN 830] the figure was 98%; with `CC[C@@H]1CCCC[C@]2(C[C@H]3CCC4(O)C(C(=O)OCCCCCCCCCCCCCCCCCC(=O)N(CCCN)CC(O)CCN)[C@@]5(CCC[C@H](C)O5)N=C(N2)N34)O1` (stereo partly drawn) [CRAMBESCIDIN 844], 98%.
Regarding `[H][C@]12Nc3c4cccc3[C@]13C1=C(N=C(O1)[C@H](C(C)C)NC(=O)[C@@H](NC(=O)[C@@H](O)C(C)C)Cc1ccc(c3c1)O2)c1nc(Cl)c(o1)-c1c(Cl)[nH]c2cccc-4c12` [DIAZONAMIDE A], the IC50 in test [5] and in [6] was less than 0.015 µg/mL throughout.
In turn, `CO/N=C/CCCCCCC[C@@H](C)CCCCCCCCCCc1cccnc1` [IKIMINE A] showed an IC50 in test [7] of 5 µg/mL (≈ 12.4 µM).
Still for that read-out and setting: then `CO[C@H]1C[C@H](CC[C@H](C)[C@H](O)[C@H](C)[C@H]2OC(=O)/C=C/C(C)=C/C[C@H](O)C[C@@H]3CCC[C@H](C[C@H](OC)[C@@H](C)[C@@H](O)C[C@@H](O)[C@H](C)[C@H](O)[C@@H](C)[C@H]([C@@H](C)CC[C@H]4C[C@H](OC)C[C@H](C)O4)OC(=O)/C=C/C(C)=C/C[C@H](O)C[C@@H]4C=CC[C@H](C[C@H](OC)[C@@H](C)[C@@H](O)C[C@@H](O)[C@@H]2C)O4)O3)O[C@@H](C)C1` [ISOSWINHOLIDE A], with 1.1 µg/mL (≈ 0.79 µM).
`CC[C@H](C)[C@H]1NC(=O)[C@@H](NC(=O)[C@@H](CC(C)C)N(C)C(=O)[C@@H]2CCCN2C(=O)C(C)=O)[C@@H](C)OC(=O)[C@H](Cc2ccc(OC)cc2)N(C)C(=O)[C@@H]2CCCN2C(=O)[C@H](CC(C)C)NC(=O)[C@@H](C)C(=O)[C@H](C(C)C)OC(=O)C[C@@H]1O` [PLITIDEPSIN]: the T/C in test [8] was 218%; in test [9], 210%.
`CO[C@@H]1C[C@@H](O)C[C@@H](O)[C@H](C)[C@@H]([C@@H](C)[C@@H](O)[C@@H](C)CC[C@H]2C[C@H](OC)C[C@H](C)O2)OC(=O)/C=C/C(C)=C/C[C@H](O)C[C@@H]2C=CC[C@H](C[C@H](OC)[C@@H](C)[C@@H](O)C[C@@H](O)[C@H](C)[C@@H]([C@@H](C)[C@@H](O)[C@@H](C)CC[C@H]3C[C@H](OC)C[C@H](C)O3)OC(=O)/C=C/C(C)=C/C[C@H](O)C[C@@H]3CCC[C@H](C1)O3)O2` [SWINHOLIDE B]: in [7], the IC50 was determined as 0.04 µg/mL (≈ 0.029 µM).
On the same count and under the same terms, then `CO[C@H]1C[C@H](CC[C@H](C)[C@H](O)[C@H](C)[C@H]2OC(=O)/C=C/C(C)=C/C[C@H](O)C[C@@H]3C=CC[C@@H](C[C@H](OC)[C@@H](C)[C@@H](O)C[C@@H](O)[C@H](C)[C@@H]([C@@H](C)[C@@H](O)[C@@H](C)CC[C@H]4C[C@H](OC)C[C@H](C)O4)OC(=O)/C=C/C(C)=C/C[C@H](O)C[C@@H]4C=CC[C@@H](C[C@H](OC)[C@@H](C)[C@@H](O)C[C@@H](O)[C@@H]2C)O4)O3)O[C@@H](C)C1` [Swinholide A], with 0.04 µg/mL (≈ 0.0288 µM).
On the same count and under the same terms, with `CO[C@H]1C[C@H](CC[C@H](C)[C@H](O)[C@H](C)[C@H]2OC(=O)/C=C/C(C)=C/C[C@H](O)C[C@@H]3CCC[C@H](C[C@H](OC)[C@@H](C)[C@@H](O)C[C@@H](O)[C@H](C)[C@@H]([C@@H](C)[C@@H](O)[C@@H](C)CC[C@H]4C[C@H](O)C[C@H](C)O4)OC(=O)/C=C/C(C)=C/C[C@H](O)C[C@@H]4C=CC[C@H](C[C@H](OC)[C@@H](C)[C@@H](O)C[C@@H](O)[C@@H]2C)O4)O3)O[C@@H](C)C1` [swiholide C] the figure was 0.04 µg/mL (≈ 0.029 µM).
